Test results: ChEMBL document CHEMBL1155348, “Synthesis and antiviral activity of beta-carboline derivatives bearing a substituted carbohydrazide at C-3 against poliovirus and herpes simplex virus (HSV-1)” (Eur J Med Chem, 2009)
pEC50: −log10 of the molar value. The source made the active and inactive calls. No cut-off for these calls is given here.

Experiments:
Enterovirus C [1] = experiment: Antiviral activity against Poliovirus infected in african green monkey Vero cells by SRB assay; format: functional, organism-based
Summary of the method: (§1)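 Screening: Vero monolayers, infected or uninfected, were treated with a range of compound concentrations. Antiviral activity was read by sulforhodamine B (SRB) staining, and EC50 was taken as the concentration giving 50% efficacy.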

[2] = Cytotoxicity against african green monkey Vero cells after 72 hrs by SRB assay; format: cell-based; details: chlorocebus sabaeus
Summary of the method: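 Uninfected Vero cells were exposed to compound for 72 h and viability was measured by SRB assay. CC50 is the concentration giving 50% cytotoxicity.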

Human alphaherpesvirus 1 [3] = experiment: Antiviral activity against HSV1 infected in african green monkey Vero cells by SRB assay; format: functional, organism-based; details: Human alphaherpesvirus 1, Vero; summary of the method: as §1
[4] = Selectivity index, ratio of CC50 for african green monkey Vero cells to EC50 in HSV1
Summary of the method: (§2)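 SI was derived from the SRB-based CC50 in Vero cells and the SRB-based EC50 against each virus.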

[5] = Selectivity index, ratio of CC50 for african green monkey Vero cells to EC50 in Poliovirus; format: toxicity, cell-based; details: read-out: Ratio CC50/EC50; summary of the method: as §2
Enterovirus C [6] = experiment: Antiviral activity against Poliovirus infected in african green monkey Vero cells assessed as reduction of plaque formation at 3.3 uM treated during viral infection measured after 48 to 72 hrs by virus yield inhibition assay; format: functional; set-up: scale not given: the % may be the effect or the level left
Summary of the method: (§3)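 Compound was diluted from DMSO into serum-free DMEM and added together with virus to PBS-washed Vero monolayers for 1 h at 37 °C in 5% CO2. Unadsorbed virus was removed, and cells were washed with PBS and overlaid with DMEM plus 0.5% carboxymethylcellulose. After 48 or 72 h, cells were fixed with 10% formaldehyde, stained with 0.5% crystal violet and plaques counted.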

Enterovirus C [7] = experiment: Antiviral activity against 1 hr compound pretreated Poliovirus infected in african green monkey Vero cells assessed as reduction of plaque formation at 1.65 uM after 48 to 72 hrs by virus yield inhibition assay; format: functional; set-up: scale not given: the % may be the effect or the level left
Enterovirus C [8] = experiment: Antiviral activity against Poliovirus infected in african green monkey Vero cells assessed as reduction of plaque formation at 6.6 uM treated during viral infection measured after 48 to 72 hrs by virus yield inhibition assay; format: functional; set-up: scale not given: the % may be the effect or the level left; summary of the method: as §3
Enterovirus C [9] = experiment: Antiviral activity against 1 hr compound pretreated Poliovirus infected in african green monkey Vero cells assessed as reduction of plaque formation at 3.3 uM after 48 to 72 hrs by virus yield inhibition assay; format: functional; set-up: scale not given: the % may be the effect or the level left
Enterovirus C [10] = experiment: Antiviral activity against Poliovirus infected in 1 hr compound pretreated african green monkey Vero cells assessed as reduction of plaque formation at 0.825 uM measured after 48 to 72 hrs by virus yield inhibition assay; format: functional; set-up: scale not given: the % may be the effect or the level left
Summary of the method: (§4)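 Compound was dissolved in DMSO, diluted in serum-free DMEM and added to PBS-washed Vero monolayers for 1 h at 37 °C in 5% CO2. Unbound compound was removed and cells were washed and then infected for 1 h. Unadsorbed virus was removed, and cells were washed and overlaid with DMEM plus 0.5% carboxymethylcellulose. After 48 or 72 h, cells were fixed with formaldehyde, stained with crystal violet and plaques counted.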

Enterovirus C [11] = experiment: Antiviral activity against Poliovirus infected in 1 hr compound pretreated african green monkey Vero cells assessed as reduction of plaque formation at 1.65 uM measured after 48 to 72 hrs by virus yield inhibition assay; format: functional; set-up: scale not given: the % may be the effect or the level left; summary of the method: as §4
Enterovirus C [12] = experiment: Antiviral activity against 1 hr compound pretreated Poliovirus infected in african green monkey Vero cells assessed as reduction of plaque formation at 6.6 uM after 48 to 72 hrs by virus yield inhibition assay; format: functional; set-up: scale not given: the % may be the effect or the level left
Enterovirus C [13] = experiment: Antiviral activity against Poliovirus infected in african green monkey Vero cells assessed as reduction of plaque formation at 0.825 uM treated during viral infection measured after 48 to 72 hrs by virus yield inhibition assay; format: functional; set-up: scale not given: the % may be the effect or the level left; summary of the method: as §3
Enterovirus C [14] = experiment: Antiviral activity against Poliovirus infected in african green monkey Vero cells assessed as reduction of plaque formation at 1.65 uM treated during viral infection measured after 48 to 72 hrs by virus yield inhibition assay; format: functional; set-up: scale not given: the % may be the effect or the level left; summary of the method: as §3
Enterovirus C [15] = experiment: Antiviral activity against 1 hr compound pretreated Poliovirus infected in african green monkey Vero cells assessed as reduction of plaque formation at 0.825 uM after 48 to 72 hrs by virus yield inhibition assay; format: functional; set-up: scale not given: the % may be the effect or the level left
Enterovirus C [16] = experiment: Antiviral activity against Poliovirus infected in 1 hr compound pretreated african green monkey Vero cells assessed as reduction of plaque formation at 6.6 uM measured after 48 to 72 hrs by virus yield inhibition assay; format: functional; set-up: scale not given: the % may be the effect or the level left; summary of the method: as §4
Enterovirus C [17] = experiment: Antiviral activity against Poliovirus infected in 1 hr compound pretreated african green monkey Vero cells assessed as reduction of plaque formation at 3.3 uM measured after 48 to 72 hrs by virus yield inhibition assay; format: functional; set-up: scale not given: the % may be the effect or the level left; summary of the method: as §4
Enterovirus C [18] = experiment: Antiviral activity against Poliovirus infected in african green monkey Vero cells assessed as reduction of plaque formation at 3.3 uM treated 1 hr after viral infection measured after 48 to 72 hrs by virus yield inhibition assay; format: functional; set-up: scale not given: the % may be the effect or the level left
Summary of the method: (§5)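 PBS-washed Vero monolayers were infected for 1 h. Unadsorbed virus was removed, cells were washed, and compound was then added at various concentrations in DMEM with 0.5% carboxymethylcellulose. After 48 or 72 h at 37 °C, cells were fixed with 10% formaldehyde, stained with 0.5% crystal violet and plaques counted.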

Enterovirus C [19] = experiment: Antiviral activity against Poliovirus infected in african green monkey Vero cells assessed as reduction of plaque formation at 0.825 uM treated 1 hr after viral infection measured after 48 to 72 hrs by virus yield inhibition assay; format: functional; set-up: scale not given: the % may be the effect or the level left; summary of the method: as §5
Enterovirus C [20] = experiment: Antiviral activity against Poliovirus infected in african green monkey Vero cells assessed as reduction of plaque formation at 6.6 uM treated 1 hr after viral infection measured after 48 to 72 hrs by virus yield inhibition assay; format: functional; set-up: scale not given: the % may be the effect or the level left; summary of the method: as §5
Enterovirus C [21] = experiment: Antiviral activity against Poliovirus infected in african green monkey Vero cells assessed as reduction of plaque formation at 1.65 uM treated 1 hr after viral infection measured after 48 to 72 hrs by virus yield inhibition assay; format: functional; set-up: scale not given: the % may be the effect or the level left; summary of the method: as §5
Human alphaherpesvirus 1 [22] = experiment: Antiviral activity against 1 hr compound pretreated HSV1 infected in african green monkey Vero cells assessed as inhibition of viral replication measured after 48 to 72 hrs; format: functional, organism-based
Summary of the method: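 HSV-1 was mixed with compound for 1 h before being added to Vero cells. The mixture infected the cells for 1 h at 37 °C in 5% CO2. The monolayer was washed with PBS and overlaid with DMEM containing carboxymethylcellulose. After 48 or 72 h at 37 °C, cells were fixed with 10% formaldehyde and stained with 0.5% crystal violet, and plaques were counted.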

| SMILES | pEC50 (Enterovirus C [1]) | CC50 at 72 h [2] | pEC50 (Human alphaherpesvirus 1 [3]) | Ratio CC50/EC50 [4] | also measured |
| --- | --- | --- | --- | --- | --- |
| CN(C)c1ccc(/C=N/NC(=O)c2cc3c([nH]c4ccccc43)c(-c3cccc([N+](=O)[O-])c3)n2)cc1 | < 4.00 | 1050 µM | 4.14 | 14.3 | – |
| COc1ccc(-c2nc(C(=O)N/N=C/c3ccccc3)cc3c2[nH]c2ccccc23)cc1 | < 4.00 | – | < 4.00 | – | – |
| COc1ccc(-c2nc(C(=O)N/N=C/c3ccc(N(C)C)cc3)cc3c2[nH]c2ccccc23)cc1 | < 4.00 | – | < 4.00 | – | – |
| O=C(N/N=C/c1ccccc1)c1cc2c([nH]c3ccccc32)c(-c2ccc(O)cc2)n1 | 5.99 | 1240 µM | < 4.00 | – | selectivity ratio [5]: 1200 |
| O=C(N/N=C/c1ccccc1)c1cc2c([nH]c3ccccc32)c(-c2ccc([N+](=O)[O-])cc2)n1 | < 4.00 | – | < 4.00 | – | – |
| COc1ccc(/C=N/NC(=O)c2cc3c([nH]c4ccccc43)c(-c3ccc(OC)cc3)n2)cc1 | < 4.00 | – | < 4.00 | – | – |
| CN(C)c1ccc(/C=N/NC(=O)c2cc3c([nH]c4ccccc43)c(-c3ccc(O)cc3)n2)cc1 | 5.57 | 900 µM | < 4.00 | – | Activity (Enterovirus C [6]): 0%; Activity (Enterovirus C [7]): 0%; Activity (Enterovirus C [8]): 0%; Activity (Enterovirus C [9]): 0%; Activity (Enterovirus C [10]): 0%; Activity (Enterovirus C [11]): 0%; Activity (Enterovirus C [12]): 0%; Activity (Enterovirus C [13]): 0%; Activity (Enterovirus C [14]): 0%; Activity (Enterovirus C [15]): 0%; Activity (Enterovirus C [16]): 0%; Activity (Enterovirus C [17]): 0%; Activity (Enterovirus C [18]): 66.3%; Activity (Enterovirus C [19]): 0%; Activity (Enterovirus C [20]): 88.3%; selectivity ratio [5]: 337; Activity (Enterovirus C [21]): 32% |
| COc1ccc(/C=N/NC(=O)c2cc3c([nH]c4ccccc43)c(-c3ccc(O)cc3)n2)cc1 | < 4.00 | 803 µM | 4.64 | 35 | – |
| O=C(N/N=C/c1ccc([N+](=O)[O-])cc1)c1cc2c([nH]c3ccccc32)c(-c2ccccc2)n1 | < 4.00 | – | < 4.00 | – | – |
| COc1ccc(/C=N/NC(=O)c2cc3c([nH]c4ccccc43)c(-c3ccccc3)n2)cc1 | 6.06 | 1150 µM | 6.33 | 2446.8 | Activity (Human alphaherpesvirus 1 [22]): inactive; selectivity ratio [5]: 1320 |
| O=C(N/N=C/c1ccccc1Cl)c1cc2c([nH]c3ccccc32)c(-c2ccccc2)n1 | < 4.00 | – | < 4.00 | – | – |
| O=C(N/N=C/c1ccc([N+](=O)[O-])cc1)c1cc2c([nH]c3ccccc32)c(-c2ccc(O)cc2)n1 | < 4.00 | 200 µM | 4.06 | 2.3 | – |
| COc1ccc(/C=N/NC(=O)c2cc3c([nH]c4ccccc43)c(-c3cccc([N+](=O)[O-])c3)n2)cc1 | < 4.00 | – | < 4.00 | – | – |
| O=C(N/N=C/c1ccccc1Cl)c1cc2c([nH]c3ccccc32)c(-c2ccc(O)cc2)n1 | < 4.00 | 29.8 µM | 4.39 | 0.7 | – |
| COc1ccc(/C=N/NC(=O)c2cc3c([nH]c4ccccc43)c(-c3ccc([N+](=O)[O-])cc3)n2)cc1 | < 4.00 | – | < 4.00 | – | – |
| O=C(N/N=C/c1ccccc1)c1cc2c([nH]c3ccccc32)c(-c2ccccc2)n1 | 5.71 | 777 µM | < 4.00 | – | selectivity ratio [5]: 398 |
| CN(C)c1ccc(/C=N/NC(=O)c2cc3c([nH]c4ccccc43)c(-c3ccc([N+](=O)[O-])cc3)n2)cc1 | < 4.00 | – | < 4.00 | – | – |
| CN(C)c1ccc(/C=N/NC(=O)c2cc3c([nH]c4ccccc43)c(-c3ccccc3)n2)cc1 | 6.06 | 1160 µM | 5.73 | 629.5 | selectivity ratio [5]: 1340 |
| COc1ccc(-c2nc(C(=O)N/N=C/c3ccc([N+](=O)[O-])cc3)cc3c2[nH]c2ccccc23)cc1 | < 4.00 | – | < 4.00 | – | – |
